Screening results from PubChem BioAssay.
The list is not random: actives were taken first. Their share in the collection is about 4.1%.
Dynein transport: inhibitors of GR-EGFP nuclear translocation, primary screen, dynein cargo transport inhibitor project, imaging, high-content, 3617.4 mouse cells; test concentration mostly 20 µM; stimulated with dexamethasone, 1 µM; active compounds read low; z-score, hits read low; 220,000 compounds, 0.47% hits; AID 1381, 2008;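 active = plate z-score of nuclear minus cytoplasmic receptor signal below a set negative limit, without overly bright fluorescence or cell loss, cut at about -3.5 in these data, passing the limit was not always enough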;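 also: z-score of nuclear minus cytoplasmic ring GR-EGFP intensity difference per well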
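Buffer or medium: tet-free medium with charcoal-stripped serum / Also added: dexamethasone agonist, 1.0 µM final, for 30 min / Timing: induction 48 h, compound 1 h, agonist 30 min / Measured by: high-content fluorescence imaging after fixation / Read-out: nuclear-to-cytoplasmic GR-EGFP distribution per well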
ROMK primary: ROMK potassium channel modulators, primary screen, cell-based, thallium flux, MLSMR library; B-score at 10 µM; Tet-inducible ROMK, thallium flux fluorescence; actives lie on both sides; 130,000 compounds, 2% hits; ATP-sensitive inward rectifier potassium channel 1 (Homo sapiens), P48048; AID 1918, 2009;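 active = signal ratio slope over the read window, or its plate-corrected B-score, at least 3 SD from the plate mean, either direction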;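 also: B-score of the F/F0 ratio slope over 7 to 12 s after thallium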
KCC2 mod: KCC2 cotransporter modulators, thallium flux, primary screen, cell-based, HEK293 KCC2, FluoZin-2 fluorescence, MLSMR | Solute carrier family 12 member 5 (Homo sapiens), Q9H2X9 | 190,000 compounds, 2.2% hits | KCC2 cells, thallium flux FluoZin-2 fluorescence | B-score of Tl+ flux slope (higher = more flux/activation; lower = inhibition) at 10 µM;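 active = thallium flux slope and its plate-corrected score both differing from the plate sample mean at a set confidence after two filtering rounds, in either direction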;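 also: slope of fluorescence scaled to starting intensity during 10 to 20 s after thallium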
Target sequence (Q9H2X9 whole entry, looked up): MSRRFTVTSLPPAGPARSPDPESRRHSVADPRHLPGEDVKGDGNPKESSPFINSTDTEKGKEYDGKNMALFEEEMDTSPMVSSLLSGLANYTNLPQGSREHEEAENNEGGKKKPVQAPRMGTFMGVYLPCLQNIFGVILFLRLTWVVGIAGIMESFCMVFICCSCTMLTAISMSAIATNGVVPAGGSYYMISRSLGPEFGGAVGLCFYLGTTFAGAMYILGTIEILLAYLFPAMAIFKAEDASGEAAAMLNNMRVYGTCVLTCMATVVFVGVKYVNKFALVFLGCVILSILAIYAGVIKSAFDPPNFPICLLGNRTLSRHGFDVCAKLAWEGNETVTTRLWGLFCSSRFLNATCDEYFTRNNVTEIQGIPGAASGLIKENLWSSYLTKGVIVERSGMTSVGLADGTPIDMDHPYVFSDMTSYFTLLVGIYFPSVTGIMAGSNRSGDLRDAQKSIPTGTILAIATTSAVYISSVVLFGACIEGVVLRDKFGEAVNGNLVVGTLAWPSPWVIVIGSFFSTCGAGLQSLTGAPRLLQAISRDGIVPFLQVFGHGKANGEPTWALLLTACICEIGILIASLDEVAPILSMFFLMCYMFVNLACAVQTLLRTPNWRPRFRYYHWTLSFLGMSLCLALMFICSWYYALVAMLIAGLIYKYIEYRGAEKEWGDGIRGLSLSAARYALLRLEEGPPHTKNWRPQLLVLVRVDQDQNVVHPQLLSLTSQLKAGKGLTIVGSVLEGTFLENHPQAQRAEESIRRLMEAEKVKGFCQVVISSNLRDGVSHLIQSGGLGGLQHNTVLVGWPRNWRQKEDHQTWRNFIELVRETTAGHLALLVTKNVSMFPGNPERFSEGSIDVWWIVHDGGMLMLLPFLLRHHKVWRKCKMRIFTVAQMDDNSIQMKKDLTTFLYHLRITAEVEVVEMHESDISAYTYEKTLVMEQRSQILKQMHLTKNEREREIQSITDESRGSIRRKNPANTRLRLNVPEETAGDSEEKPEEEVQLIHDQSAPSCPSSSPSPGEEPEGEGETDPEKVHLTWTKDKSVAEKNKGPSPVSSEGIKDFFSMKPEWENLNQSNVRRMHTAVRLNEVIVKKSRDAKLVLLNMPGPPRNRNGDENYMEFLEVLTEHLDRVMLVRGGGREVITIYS
Autophagy mod: autophagy modulators in MEF cells, primary screen, imaging, high-content, MEF GFP-LC3. AID 463193, 2010. 190,000 compounds, 0.98% hits. MEF GFP-LC3 puncta imaging; test concentration mostly 10 µM. calls only at 10 µM (by protocol);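 active = percentage of spot-positive cells more than 3 SD above its plate mean, without a fluorescence outlier flag or 80% toxicity; inconclusive = no clear call, values can overlap the other calls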;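 also: spot-positive cell cutoff set from DMSO-treated cells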
Redox H2O2 prof: compounds producing H2O2 with reducing agent – biochemical, NIH compound library profiling, artefact control for MLSCN library redox annotation, primary screen. DTT-dependent redox cycling H2O2, phenol red/HRP absorbance; 100% = 100 µM peroxide control, 0% = buffer. activation, % at 10 µM. 200,000 compounds, 0.03% hits. AID 878, 2007;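 active = activation of at least 50% relative to the plate's high and low controls in the primary single-dose screen; inactive = activation below 50%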;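 also: compound incubated with DTT at 0.8 mM final as the reducing agent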
KCC2 secondary: KCC2 modulators in sodium-free buffer, confirmation, cell-based, HEK293 KCC2, thallium flux, secondary assay. shares compounds with KCC2 mod. FluoZin2 fluorescence; active compounds read high. normalised thallium flux (F/F0 slope) at 10 µM. 3,700 compounds, 15% hits. AID 1713, 2009;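 active = thallium flux slope above the same plate's solvent-only control mean plus 3 SD; inconclusive = the two replicate wells disagree; inactive = no significant difference from solvent-only control wells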
KCC2 bumet counter: thallium flux persisting under bumetanide in KCC2 cells, confirmation, counter-screen for KCC2 modulator project, cell-based, HEK293 KCC2, FluoZin2, secondary assay 3; shares compounds with KCC2 mod; HEK293-KCC2 + bumetanide/ouabain; active compounds read high; normalized thallium flux at 10 µM; 3,700 compounds, 49% hits; AID 1714, 2009;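 active = thallium entry rate above the same plate's blocked-transporter control wells by more than 3 SD; inconclusive = the two repeat wells disagree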;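 also: raw slope of fluorescence over initial fluorescence between 10 and 20 s after thallium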
KCC2 sec2: KCC2 modulators without ouabain present, confirmation, cell-based, HEK293 KCC2, thallium flux, FluoZin2, secondary assay 2; shares compounds with KCC2 mod; thallium flux FluoZin2 fluorescence; actives lie on both sides; F/F0 rise rate, 10–20 s post-thallium; normalized thallium flux at 10 µM; 3,700 compounds, 23% hits;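 active = thallium flux slope more than 3 SD above or below the plate's solvent-only control mean, mostly below; inconclusive = the two repeat wells disagreed; inactive = no significant shift from solvent-only controls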;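 also: raw slope with 0.1% DMSO as baseline and bumetanide as block control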
HEK counter1: thallium flux modulation in parental HEK cells, confirmation, counter-screen for KCC2 modulator project, cell-based, counterscreen 1 | shares compounds with KCC2 mod | HEK293 parental cells, thallium flux FluoZin2, ouabain; baseline-ratio fluorescence slope, 10–20 s after thallium | thallium flux rate (normalised fluorescence) at 10 µM | 3,700 compounds, 46% hits | AID 1716, 2009;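 active = thallium flux rate significantly above the same plate's solvent-only control wells, beyond their mean plus 3 SD; inconclusive = the two replicate wells gave conflicting results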
KCC2 retest ouab: KCC2 inhibitors and activators, ouabain retest, confirmation, HEK-KCC2 cells; raw Tl+ flux slope (below DMSO = inhibition, above = activation) at 10 µM; HEK293-KCC2, thallium flux FluoZin2 fluorescence; bidirectional: low = inhibitor, high = activator; shares compounds with KCC2 mod; 3,700 compounds, 48% hits;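 active = thallium flux slope beyond 3 SD from same-plate DMSO control mean in most replicates, usually higher, sometimes lower; inconclusive = repeat tests gave conflicting results; inactive = no significant difference from controls in most replicates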;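 also: slope of initial-normalized fluorescence between seconds 10 and 20 after thallium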
HEK counter2: native HEK Tl+ uptake effects, second counter-screen – HEK cells, counterscreen 2, counter-screen for KCC2 modulator project, confirmation; shares compounds with KCC2 mod; HEK293 parental, thallium flux FluoZin-2 fluorescence slope; thallium flux slope at 10 µM; 3,700 compounds, 33% hits; AID 1718, 2009;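 active = thallium flux slope above the same plate's solvent-control mean plus 3 SD in both duplicate wells; inconclusive = duplicate wells that disagreed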;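 also: run without ouabain in cells lacking the KCC2 cotransporter; slope of fluorescence scaled to its starting value between 10 and 20 s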
ROMK retest: ROMK channel modulator hit retest, confirmation, cell-based, thallium flux, duplicate, resupplied hits; shares compounds with ROMK primary; fluorescence ratio; active compounds read low; normalized thallium flux (F/F0 slope) at 10 µM; 3,000 compounds, 54% hits; AID 1917, 2009;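 active = Flux at 10 µM at least 3 SD below or above vehicle control mean in one or both replicates; inconclusive = no clear call, values can overlap the other calls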
* hit, by the source's call; i = inactive; ? = inconclusive; / = not tested or not shown; + = active, no number.

SMILES | Dynein transport | ROMK primary | KCC2 mod | Autophagy mod | Redox H2O2 prof | KCC2 secondary | KCC2 bumet counter | KCC2 sec2 | HEK counter1 | KCC2 retest ouab | HEK counter2 | others
O=C(Nc1ccccc1C(=O)Nc1nnc(C(F)(F)F)s1)c1ccccc1 | 0.497 | / | 3.19* | / | / | ? | 0.022* | 0.033 | ? | 0.0193 | 0.0113
NC(=O)C1(N2CCCCC2)CCN(S(=O)(=O)c2cc(Cl)sc2Cl)CC1 | -0.577 | / | -1.16 | / | / | / | / | / | / | / | /
O=C(O)CCn1cc(C(=O)O)c(-c2ccccc2)n1 | 0.732 | / | -0.454 | / | / | / | / | / | / | / | /
O=C1CCN(C(=O)CSc2ccc(Cl)cc2)N1 | -0.678 | 0.294 | 0.33 | i | -0.6 | / | / | / | / | / | /
CCOC(=O)CSc1nnc(Cn2nnc3ccccc32)n1-c1ccc(F)cc1 | -0.209 | / | 0.0197 | / | / | / | / | / | / | / | /
CCOc1ccc(N2C(=O)/C(=C/c3cccs3)N(CC(=O)OC)C2=S)cc1 | 0.86 | / | 0.218 | i | -4.0 | / | / | / | / | / | /
O=C1CN(C(=O)COc2cccc(F)c2)c2ccccc2N1 | -0.459 | / | 1.08 | i | 0.3 | / | / | / | / | / | /
Cc1cc(/C=C2\SC(=S)NC2=O)c(C)n1-c1ccccc1 | 0.498 | / | 24.4* | / | / | 0.0106 | 0.0474* | 0.0358 | 0.0288* | ? | 0.0132*
COc1ccc(/C(O)=C2/C(=O)C(=O)N(CCN3CCOCC3)C2c2ccccn2)cc1OC (stereo unspecified) | 0.633 | -0.138 | / | i | -1.5 | / | / | / | / | / | /
O=C(Nc1cccc(-c2cn3cccnc3n2)c1)c1ccc(Br)o1 | 0.117 | / | -0.0434 | i | -0.7 | / | / | / | / | / | / | ROMK retest=?
CCOc1ccccc1C(=O)N[C@H](C(=O)Nc1cc(S(=O)(=O)N(C)C)ccc1OC)C(C)C | -0.0774 | 1.09 | -1.4 | i | -3.0 | / | / | / | / | / | /
COCCNc1oc(-c2ccccc2Cl)nc1C#N | -0.295 | / | -3.8* | i | 0.6 | 0.00781 | 0.0055 | 0.0299 | 0.00677 | 0.0203 | 0.00889
CCOC(=O)COc1cc([N+](=O)[O-])cc2cccnc12 | 0.735 | / | 1.74 | i | 0.1 | / | / | / | / | / | /
CCCC(=O)Nc1ccccc1NC(=O)c1ccc(OC(C)=O)cc1 | 0.131 | 0.678 | 0.0264 | i | -0.5 | / | / | / | / | / | /
O=C(NCc1cccc(CNC(=O)C(=O)NCC2CCCO2)c1)C(=O)NCC1CCCO1 (stereo unspecified) | -0.0434 | -0.143 | 0.0653 | i | -0.6 | / | / | / | / | / | /
S=c1nc[nH]c2c1cnn2-c1ccccc1 | 0.192 | / | 149* | / | / | 0.0523* | 0.156* | 0.0668* | 0.0927* | 0.115* | 0.0509*
Cc1ccc(S(=O)(=O)N(Cc2cc3cccc(C)c3[nH]c2=O)c2ccccc2)cc1 | 0.98 | -0.465 | 0.903 | i | -0.5 | / | / | / | / | / | /
S=c1nc(SCc2ccccc2)[nH]c2ccccc12 | 0.226 | / | 120* | i | 0.5 | 0.0187* | 0.0975* | 0.104* | 0.108* | 0.095* | 0.105*
CC1=NN(c2nc(-c3ccccc3)cs2)C(=O)C1N=Nc1ccccc1 (stereo unspecified) | -0.332 | -0.000129 | 6.6* | i | 0.4 | 0.00805 | 0.0505* | 0.029 | 0.0146* | ? | 0.00905
S=C1NC2(CCCCCC2)N=C1c1ccccc1 | -0.0197 | -0.155 | 4.62* | i | -0.2 | 0.0104 | 0.0158* | 0.0379 | ? | ? | 0.0129
O=C(COC(=O)c1c2c(nc3ccccc13)CCCC2)Nc1ccc2c(c1)OCO2 | -0.106 | / | -0.28 | i | 1.7 | / | / | / | / | / | / | ROMK retest=0.0751
Cc1ccc(-n2c(=O)c3sccc3n(Cc3cc(=O)n4cc(Cl)ccc4n3)c2=O)cc1F | -0.261 | 0.315 | -0.781 | i | 0.0 | / | / | / | / | / | /
CCOC(=O)C1=C2NC(=O)c3ccccc3N2C(=O)C1 | -1.35 | 0.294 | 40.2* | i | -0.2 | 0.0142* | 0.0908* | 0.0369 | 0.0367* | 0.0693* | 0.018*
CCOc1ccccc1N(C(=O)c1snc(C(N)=O)c1N)C(C(=O)NCCC(C)C)c1ccco1 (stereo unspecified) | 0.735 | -4.48* | -1.94 | i | 0.0 | / | / | / | / | / | / | ROMK retest=0.0743
Cc1ccccc1C(=O)Nc1ccc(-c2nnc(SC(C)C(=O)O)n2C)cc1 (stereo unspecified) | 0.79 | / | -0.423 | / | / | / | / | / | / | / | / | ROMK retest=0.0789
Cc1cc(=O)n2cccc(O)c2n1 | -1.03 | 0.23 | 0.0745 | i | 0.0 | / | / | / | / | / | /
Cc1cccc(-c2nc(=S)c3c(n2Cc2ccco2)CCCC3)c1 | 0.196 | 0.0105 | 20.9* | i | -0.6 | 0.0064 | 0.0207* | 0.0322 | 0.0175* | 0.0316* | 0.0154*
COCCNC(=O)CN1C(=O)COc2ccc(Cl)cc21 | 0.336 | 1.74 | 0.547 | i | -0.6 | / | / | / | / | / | / | ROMK retest=0.0785
O=C(OCCCCN1C(=O)c2ccccc2C1=O)c1n[nH]c2ccccc12 | -0.244 | / | -2.92* | i | 2.4 | 0.00476 | 0.00674* | 0.0282 | ? | ? | 0.0105
